B1: Osa-1-4 twister ribozyme (parent)
chain: CCGCCUAACACUGCCAAUGCCGGUCCCAAGCCCGGAUAAAAGUGGAGGGGGCGG

The variants in the data set derive from B1. The data set is described as follows: self-cleavage, relative activity (ratio to wild type); higher = more cleavage; co-transcriptional. The method, boiled down:
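The 48 positions downstream of the cleavage site in a DNA template for a 54-nucleotide Oryza sativa twister ribozyme carried 97 % wild-type base and 1 % of each other base. After in vitro transcription (2 h, 37 °C) with co-transcriptional self-cleavage, the RNA was reverse-transcribed with a template-switching oligonucleotide, PCR-amplified and deep-sequenced. Relative activity is the fraction cleaved, judged by reads with or without upstream sequence and normalised to wild type.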
As for C31U G49U, the self-cleavage was 0.06.
The same measure for C31U G49A: 0.06.
C31U G49C: the self-cleavage was determined as 0.05.
The same measure for G30U U43C: 0.04.
On to G30U U43G, for which the self-cleavage amounted to 0.04.
For G30U U43A the value was 0.04.
For C31U G53U the value was 0.08.
C31U G53A: the self-cleavage was 0.19.
As to C31U G53C, the self-cleavage was found to be 0.05.
For C31G C52A the value was 0.1; for C31G C52U, 0.12; for C31G C52G, 0.15.
The same measure for C31A G50C: 0.04; for C31A G50U: 0.04.
With C31A G50A, the self-cleavage was 0.04.
For C31U U37C the value was 0.94; for C31U U37A, 0.84.
The same measure for C31U U37G: 1; for C31G U43A: 0.1; for C31G U43G: 0.09.
The same measure for C31G U43C: 0.06.
In the case of C32A U18C, the self-cleavage is 0.07.
For C32A U18A the value was 0.11; for C32A U18G, 0.19.
For C31A G45C the value was 0.01; for C31A G45A, 0.02.
For C31A G45U, the self-cleavage worked out at 0.02.
As to C31A G48U, the self-cleavage was 0.01.
The same measure for C31A G48C: 0.02; for C31A G48A: 0.02; for C31G G19A: 0.08.
The same measure for C31G G19U: 0.05; for C31G G19C: 0.02; for C31U G50A: 0.64.
For C31U G50U, the self-cleavage stood at 0.6.
As for C31U G50C, the self-cleavage was 0.26.
The same measure for G30U U24G: 0.01.
G30U U24C: the self-cleavage is 0.02.
For C32A G51U the value was 0.04; for C32A G51A, 0.07.
The same measure for C32A G51C: 0.03; for C32A G49A: 0.04; for C32A G49C: 0.03.
For the variant C32A G49U, the self-cleavage worked out at 0.04.
For C32A G45C the value was 0.02; for C32A G45A, 0.04; for C32A G45U, 0.03.
C31G G48U: the self-cleavage was determined as 0.02.
As to C31G G48C, the self-cleavage came to 0.03.
Take C31G G48A: the self-cleavage was determined as 0.03.
Regarding C31A U18A, the self-cleavage turned out to be 0.04.
As for C31A U18G, the self-cleavage was found to be 0.05.
Regarding C31A U18C, the self-cleavage stood at 0.04.
For C31U G23U the value was 0.04; for C31U G23A, 0.07.
Consider C31U G23C, for which the self-cleavage was 0.04.
Consider C31G G50U, for which the self-cleavage was found to be 0.06.
Consider C31G G50A, for which the self-cleavage came out at 0.11.
With C31G G50C, the self-cleavage is 0.07.
In the case of C32A G22U, the self-cleavage was determined as 0.06.
The same measure for C32A G22C: 0.03.
The same measure for C32A G22A: 0.08; for C32A G48C: 0.04.
With C32A G48U, the self-cleavage worked out at 0.03.
Take C32A G48A: the self-cleavage stood at 0.03.
In the case of C32A U12G, the self-cleavage was 0.06.
For C32A U12C the value was 0.04; for C32A U12A, 0.07; for C31U U12G, 0.19.
C31U U12A: the self-cleavage came to 0.28.
The same measure for C31U U12C: 0.11; for C32A G35C: 0.05.
As to C32A G35A, the self-cleavage is 0.06.
In the case of C32A G35U, the self-cleavage stood at 0.07.
As for C31A C52U, the self-cleavage turned out to be 0.05.
The same measure for C31A C52G: 0.05; for C31A C52A: 0.05.
As to C31U G54C, the self-cleavage stood at 0.27.
Consider C31U G54U, for which the self-cleavage is 0.5.
As to C31U G54A, the self-cleavage was 0.32.
In the case of C31A U43C, the self-cleavage came out at 0.03.
The same measure for C31A U43G: 0.04.
For C31A U43A the value was 0.03; for C32G C33G, 0.05.
For C32G C33U the value was 0.07; for C32G C33A, 0.07; for C31A U37A, 0.03.
Consider C31A U37G, for which the self-cleavage stood at 0.05.
The same measure for C31A U37C: 0.04; for C31G U24C: 0.03; for C31G U24A: 0.04.
With C31G U24G, the self-cleavage amounted to 0.02.
The same measure for C32A G19C: 0.02; for C32A G19A: 0.07; for C32A G19U: 0.04.
The same measure for C31A G13C: 0.01; for C31A G13U: 0.02; for C31A G13A: 0.01.
Take C32A U43A: the self-cleavage was determined as 0.07.
Regarding C32A U43G, the self-cleavage worked out at 0.05.
The same measure for C32A U43C: 0.06; for C31G G54U: 0.19; for C31G G54C: 0.07.
Take C31G G54A: the self-cleavage came to 0.1.
For C31U G30A, the self-cleavage turned out to be 0.03.
Regarding C31U G30U, the self-cleavage worked out at 0.03.
For C31U G30C the value was 0.03.
The same measure for C31U G13C: 0.02; for C31U G13U: 0.05.
For C31U G13A the value was 0.89.
For C31U C9U, the self-cleavage amounted to 0.32.
The same measure for C31U C9A: 0.11.
For C31U C9G the value was 0.16; for C32A G42U, 0.02; for C32A G42A, 0.06.
For C32A G42C the value was 0.06.
As to C31U G19C, the self-cleavage came to 0.06.
For C31U G19A the value was 0.14; for C31U G19U, 0.05; for C32A G23C, 0.03.
C32A G23A: the self-cleavage is 0.17.
For the variant C32A G23U, the self-cleavage was 0.48.
Consider C31G G45A, for which the self-cleavage amounted to 0.04.
For C31G G45U the value was 0.03; for C31G G45C, 0.03.
For the variant C31G U12C, the self-cleavage stood at 0.06.
For C31G U12G the value was 0.05; for C31G U12A, 0.08.
The same measure for C31G G53C: 0.04; for C31G G53U: 0.07.
C31G G53A: the self-cleavage turned out to be 0.08.
The same measure for C31G G13U: 0.04; for C31G G13C: 0.06.
The same measure for C31G G13A: 0.06; for C31G U18G: 0.15.
C31G U18C: the self-cleavage is 0.13.
For C31G U18A the value was 0.1; for C31U G47A, 0.05; for C31U G47C, 0.03.
C31U G47U: the self-cleavage was determined as 0.05.
On to C32G C9G, for which the self-cleavage is 0.11.
Take C32G C9U: the self-cleavage turned out to be 0.04.
For C32G C9A the value was 0.03; for C32G, 0.18.
Regarding C32A, the self-cleavage worked out at 0.15.
With C31U G35U, the self-cleavage was found to be 0.85.
The same measure for C31U G35A: 0.87; for C31U G35C: 0.14.
For C31A G35C, the self-cleavage came to 0.03.
For C31A G35A the value was 0.05; for C31A G35U, 0.05.
For C32A U37A the value was 0.14; for C32A U37G, 0.18; for C32A U37C, 0.13.
In the case of C31U C33A, the self-cleavage was determined as 0.08.
Turning to C31U C33G, the self-cleavage turned out to be 0.06.
Take C31U C33U: the self-cleavage was found to be 0.31.
Consider C31U G22C, for which the self-cleavage is 0.07.
For C31U G22U the value was 0.3; for C31U G22A, 0.52.
For C31U G44A the value was 0.29.
The same measure for C31U G44C: 0.62; for C31U G44U: 0.51.
C32A G54A: the self-cleavage was found to be 0.11.
The same measure for C32A G54U: 0.18; for C32A G54C: 0.06.
For C31A C32G, the self-cleavage was determined as 0.02.
